Source: ChEMBL document CHEMBL2384939, “Synthesis of pyrazolo[1,5-a]pyrimidine linked aminobenzothiazole conjugates as potential anticancer agents” (Bioorg Med Chem Lett, 2013)
Active and inactive are the calls of the source. No cut-off for these calls is given here.

How the values were obtained:
HeLa = experiment: Cytotoxicity against human HeLa cells after 48 hrs by MTT assay; format: functional, cell-based
How it was run: (§1)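 MTT assay: […] were plated in DMEM with 10% FBS and incubated for 24 h at 37 °C under CO2. Compounds diluted in culture medium were added alongside a vehicle control for 48 h. MTT (10 µl of a 5 mg/ml stock) was added for a further 4 h. The supernatant was then removed, the formazan dissolved in DMSO, and absorbance read at 540 nm. IC50 was derived.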

MOLT-4 = experiment: Cytotoxicity against human MOLT4 cells after 48 hrs by MTT assay; format: functional; details: MOLT-4, 48 h
OVCAR-3 = experiment: Cytotoxicity against human OVCAR3 cells after 48 hrs by MTT assay; format: functional; details: OVCAR-3, 48 h
T47D = experiment: Cytotoxicity against human T47D cells after 48 hrs by MTT assay; format: functional
SNB-19 = experiment: Cytotoxicity against human SNB19 cells after 48 hrs by MTT assay; format: functional; details: SNB-19, 48 h
A549 [1] = experiment: Induction of apoptosis in human A549 cells assessed as cytoplasmic condensation at 2 uM after 48 hrs by Hoechst staining assay; format: functional, cell-based
How it was run: (§2)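 A549 cells (10,000 per 18-mm coverslip) grown 24 h, then given 2 µM compound for 48 h, with 0.001% DMSO vehicle and roscovitine controls. Hoechst 33258 (0.5 mg/mL) in 4% paraformaldehyde was added for 30 min. Randomly chosen fields were imaged by fluorescence microscopy and apoptotic cells scored manually by cytoplasmic condensation, apoptotic bodies and nuclear fragmentation.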

MDA-MB-468 = experiment: Cytotoxicity against human MDA-MB-468 cells after 48 hrs by MTT assay; format: functional; details: MDA-MB-468, 48 h
UO-31 = experiment: Cytotoxicity against human UO31 cells after 48 hrs by MTT assay; format: functional; details: UO-31, 48 h
RPMI-8226 = experiment: Cytotoxicity against human RPMI8226 cells after 48 hrs by MTT assay; format: functional; details: RPMI-8226, 48 h
NCI-H226 = experiment: Cytotoxicity against human NCI-H226 cells after 48 hrs by MTT assay; format: functional; details: NCI-H226, 48 h
A549 [2] = experiment: Induction of apoptosis in human A549 cells assessed as formation of apoptotic bodies at 2 uM after 48 hrs by Hoechst staining assay; format: functional, cell-based; how it was run: as §2
NCI-H322M = experiment: Cytotoxicity against human NCI-H322M cells after 48 hrs by MTT assay; format: functional
A498 = experiment: Cytotoxicity against human A498 cells after 48 hrs by MTT assay; format: functional; details: A498, 48 h
OVCAR-4 = experiment: Cytotoxicity against human OVCAR4 cells after 48 hrs by MTT assay; format: functional; details: OVCAR-4, 48 h
MCF7 = experiment: Cytotoxicity against human MCF7 cells after 48 hrs by MTT assay; format: functional, cell-based; details: MCF7, 48 h; how it was run: as §1
786-0 = experiment: Cytotoxicity against human 786-0 cells after 48 hrs by MTT assay; format: functional; details: 786-0, 48 h
A549 [3] = experiment: Induction of apoptosis in human A549 cells assessed as activation of caspase-3 at 1 to 2 uM after 48 hrs by ELISA relative to control; format: functional, cell-based
How it was run: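 A549 lung cancer cells exposed to 1 and 2 µM compound for 48 h, with roscovitine as positive control. Pellets lysed for 15 min, and supernatant caspase-3 activity read by a commercial colorimetric kit relative to untreated control. Values are mean ± SD of two experiments run in triplicate.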

ACHN = experiment: Cytotoxicity against human ACHN cells after 48 hrs by MTT assay; format: functional, cell-based; how it was run: as §1
NCI-H522 = experiment: Cytotoxicity against human NCI-H522 cells after 48 hrs by MTT assay; format: functional; details: NCI-H522, 48 h
A549 [4] = experiment: Cell cycle arrest at human A549 cells assessed as accumulation at G0/G1 phase at 2 uM after 48 hrs by propidium iodide-staining-based FACS flow cytometric analysis (reference value: 81.33%); format: functional
Malme-3M = experiment: Cytotoxicity against human MALME-3M cells after 48 hrs by MTT assay; format: functional
MDA-MB-435 = experiment: Cytotoxicity against human MDA-MB-435 cells after 48 hrs by MTT assay; format: functional; details: MDA-MB-435, 48 h
SK-MEL-5 = experiment: Cytotoxicity against human SK-MEL-5 cells after 48 hrs by MTT assay; format: functional; details: SK-MEL-5, 48 h
CAKI-1 = experiment: Cytotoxicity against human Caki1 cells after 48 hrs by MTT assay; format: functional; details: CAKI-1, 48 h
SK-MEL-28 = experiment: Cytotoxicity against human SK-MEL-28 cells after 48 hrs by MTT assay; format: functional; details: SK-MEL-28, 48 h
KM12 = experiment: Cytotoxicity against human KM12 cells after 48 hrs by MTT assay; format: functional; details: KM12, 48 h
[5] = Cytotoxicity against human NCI-ADR-RES cells after 48 hrs by MTT assay; format: functional
LOX IMVI = experiment: Cytotoxicity against human LOXIMVI cells after 48 hrs by MTT assay; format: functional

Compound | IC50 (HeLa) [µM] | GI50 (OVCAR-3) [µM] | GI50 (T47D) [µM] | GI50 (SNB-19) [µM] | Activity (A549 [1]) | GI50 (MDA-MB-468) [µM] | GI50 (NCI-H226) [µM] | Activity (A549 [2]) | GI50 (NCI-H322M) [µM] | GI50 (A498) [µM] | GI50 (MCF7) [µM] | IC50 (MCF7) [nM] | GI50 (786-0) [nM] | Activity (A549 [3]) | GI50 (ACHN) [µM] | IC50 (ACHN) [µM] | GI50 (NCI-H522) [nM] | Activity (A549 [4]) [%] | GI50 (Malme-3M) [µM] | also measured
O=C(Nc1nc2ccccc2s1)c1cc(-c2ccc(F)cc2)n2nc(-c3ccccc3)cc2n1 | 2.63 | 1.9 | 3.3 | 5.2 | Active | 5.1 | 6.3 | Active | 5.8 | 1.8 | 5.2 | 2290 | 2100 | Active | 2.2 | 3.46 | 2500 | 28.75 | 3.7 | GI50 (MOLT-4): 21 µM; GI50 (UO-31): 1900 nM; GI50 (RPMI-8226): 5.5 µM; GI50 (OVCAR-4): 1800 nM
COc1cc(-c2cc(C(=O)Nc3nc4ccccc4s3)nc3cc(-c4ccccc4)nn23)cc(OC)c1OC | 7.07 | 13.3 | 21.4 | 16.7 | Active | 13.9 | 27 | Active | 67.5 | 9.2 | 22.4 | 2880 | 2500 | Active | 45.7 | 4.36 | 1900 | 32.18 | 12 | GI50 (MDA-MB-435): 2600 nM; GI50 (SK-MEL-5): 13.8 µM; GI50 (CAKI-1): 53.7 µM; GI50 (SK-MEL-28): 3.3 µM; GI50 (KM12): 22 µM; GI50 [5]: 19.6 µM; GI50 (LOX IMVI): 5.5 µM
